Screens: PubChem BioAssay, several laboratories
Ecoli WT expand = blocks growth of wild type E. coli BW25113; OD600 absorbance; growth inhibition, % at 100 µM; 98,000 tested, 0.15% active; AID 710;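 active = growth inhibition above about 50% at one test dose, limit read from the data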;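 note: growth measured after 20 h incubation at 37 °C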
PTK2B oligo ant = Pyk2 (human) oligomerization antagonism. 99,000 tested, 0.83% active. Q14289. Q293 cells, Pyk2 FERM NanoBiT luminescence; active compounds read low. z-score (the deposit names both 25 µM and 10 µM). AID 1347419;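 active = Z-score of -3 or lower, scaled per plate to the spread of control and sample wells; inactive = z-score above -3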;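 note: negative z-score means lost luminescence so less FERM oligomerization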
PostGolgi yeast = growth inhibition of a yeast mutant, post-Golgi transport screen; 98,000 tested, 0.9% active; AID 739; inhibition, % at 10 µM; post-Golgi transport phenotypic cell assay;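 note: yeast cells grown in 1536-well plates; yeast grown about 18 h at 30C before absorbance read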
PostGolgi ctrl = yeast control strain growth, post-Golgi counter-screen. efflux-deficient yeast background strain, growth absorbance A615, 16 h. inhibition, % at 10 µM. 98,000 tested, 5% active
Cav32 inh = human Cav3.2 channel inhibition, primary screen. O95180. Cav3.2-expressing cells, Fluo-4 calcium fluorescence FDSS; active compounds read low. B-score at 10 µM. 100,000 tested, 4% active. AID 449739;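 active = single-dose well whose peak fluorescence ratio is a statistical outlier from its plate by either plate-standardised score or position-corrected B-score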
tolC growth inh = growth inhibitors of E. coli BW25113 tolC mutant | OD615 | growth inhibition, % at 10 µM (by protocol) | 65,000 tested, 2.2% active;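 active = growth inhibition at or above a cutoff equal to the mean over every tested compound plus 3 SD, cut at about 60% in these data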;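 note: growth measured after 20 h incubation at 37 °C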
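Test system: tolC-deleted E. coli BW25113 | Medium: LB with kanamycin 50 µg/mL | Compound dosing: Single concentration, 10 µM final per compound | Schedule: 37 °C, 20 h exposure | Measured by: OD at 615 nm | Evaluation: Percent growth inhibition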
The depositor's hits bear a star. In the library only some 8.7% were active in any assay of this set; here they are far more common. Cut-off read from the data, not from the text of the source, unless noted: active = inhibition above about 30%; inactive = the rest.

Cc1ccc(C)c(OCCOCCN2CC(C)OC(C)C2)c1C (stereo not drawn) was read as Ecoli WT expand -9, PTK2B oligo ant -0.51, PostGolgi yeast 15, PostGolgi ctrl 13 and Cav32 inh -0.63.
Screening Cc1sc2nc(C(C)C)nc(SCC(=O)N3CCN(C(=O)c4ccco4)CC3)c2c1C returned Ecoli WT expand -4, PTK2B oligo ant 0.12, PostGolgi yeast 2, PostGolgi ctrl 41*, Cav32 inh 1.7 and tolC growth inh 32.
For Cc1cnc(C(=O)OCC(=O)Nc2oc(-c3ccccc3)c(-c3ccccc3)c2C#N)cn1 the results were Ecoli WT expand -3, PTK2B oligo ant -1.8, PostGolgi yeast -1, PostGolgi ctrl 3, Cav32 inh -2.3 and tolC growth inh 45.
Screening CCc1ccc(-n2nnnc2SCC(=O)NNC(=O)c2ccco2)cc1 returned Ecoli WT expand 2, PTK2B oligo ant 0.77, PostGolgi yeast -1, PostGolgi ctrl -1 and Cav32 inh 0.012.
c1ccn2c(SCc3ccc4c(c3)OCO4)nnc2c1 was read as Ecoli WT expand 1, PTK2B oligo ant -0.44, PostGolgi yeast 1, PostGolgi ctrl 4, Cav32 inh -0.13 and tolC growth inh -6.
Cn1c(CSc2nc3ccccc3s2)nnc1SCC(=O)NCc1cccnc1 was read as PTK2B oligo ant 0.4 and Cav32 inh 0.18.
`CC(C)C(=O)Nc1cccc(NC(=S)NC(=O)c2ccc([N+](=O)[O-])cc2)c1` gave Ecoli WT expand 2, PTK2B oligo ant -0.76, PostGolgi yeast 1, PostGolgi ctrl 7 and Cav32 inh -4*.
`COC(=O)c1sccc1NC(=O)CN(C)NS(=O)(=O)c1ccc(F)cc1` gave Ecoli WT expand 9, PTK2B oligo ant 0.26, PostGolgi yeast -13, PostGolgi ctrl 17 and Cav32 inh 0.07.
Screening COc1ccc(C2c3c(oc4ccc(F)cc4c3=O)C(=O)N2CCN2CCOCC2)cc1OC (stereo not drawn) returned tolC growth inh -6.
CCNc1nc(NC(C)C)nc(N(C#N)C(C)C(=O)N(C)C)n1 (stereo not drawn) was read as Ecoli WT expand 9, PTK2B oligo ant 0.43, PostGolgi yeast -12, PostGolgi ctrl 8, Cav32 inh 1.4 and tolC growth inh 4.
Cc1c(N/C(=N/S(=O)(=O)c2ccccc2)c2ccc(Cl)cc2)c(=O)n(-c2ccccc2)n1C was read as PTK2B oligo ant 0.19.
For COc1cccc(NC(=O)Cc2cn(C)c3ccccc23)c1 the results were Ecoli WT expand 12, PTK2B oligo ant -0.18, PostGolgi yeast -7, PostGolgi ctrl -3, Cav32 inh -4.5* and tolC growth inh 31.
Screening O=C(Nc1ccccc1)c1nnn(Cc2ccccc2)c1NC(=O)C(F)(F)F returned Ecoli WT expand 2, PTK2B oligo ant -0.55, PostGolgi yeast 3, PostGolgi ctrl 7 and Cav32 inh -8.4*.
For Cc1cccc(-c2nnc3n2N=C(c2ccccc2Br)CS3)c1 the results were Ecoli WT expand -7, PTK2B oligo ant -1.7, PostGolgi yeast 5, PostGolgi ctrl 29, Cav32 inh -2.7 and tolC growth inh 36.
`O=C(CCC1CCCCC1)N1CCN(Cc2ccc3c(c2)OCO3)CC1` gave Ecoli WT expand 14, PTK2B oligo ant -0.49, PostGolgi yeast 73*, PostGolgi ctrl 38*, Cav32 inh -1.1 and tolC growth inh 27.
Cc1ccc(-c2cc(N)n(Cc3ccc(Cl)cc3)n2)cc1 was read as Ecoli WT expand -3, PTK2B oligo ant -0.9, PostGolgi yeast -1, PostGolgi ctrl 6 and Cav32 inh -5*.
For COC(=O)C1C(=O)C2=C(CC1C)NC(C)=C(C(=O)OCc1ccc(OC)cc1)C2c1ccc(C)o1 (stereo not drawn) the results were Ecoli WT expand -13, PTK2B oligo ant 1.8, PostGolgi yeast -3, PostGolgi ctrl 4, Cav32 inh -2.6 and tolC growth inh 24.
CC(C)CO/C(=N/S(=O)(=O)c1ccccc1)c1ccccc1 was read as Ecoli WT expand -2, PTK2B oligo ant -0.5, PostGolgi yeast -7, PostGolgi ctrl 7 and Cav32 inh -4.1*.
Screening Cc1cc(C(=O)CSc2nc3ccc(Cl)cc3[nH]2)c(C)n1C returned Ecoli WT expand -12, PTK2B oligo ant -0.46, PostGolgi yeast 55*, PostGolgi ctrl 84*, Cav32 inh 0.4 and tolC growth inh 12.
For O=C(Nc1cccc2c1CCCC2)c1ccc(Br)o1 the results were Ecoli WT expand -1, PTK2B oligo ant -1.2, PostGolgi yeast 5, PostGolgi ctrl 12, Cav32 inh 0.27 and tolC growth inh 7.
CCOC(=O)c1ccccc1NC(=O)CSc1nnnn1C1CCCCC1 was read as Ecoli WT expand -11, PTK2B oligo ant -0.9, PostGolgi yeast 14, PostGolgi ctrl 19, Cav32 inh -3.7 and tolC growth inh 72*.
For OCCCn1c(CCNc2nc(-c3ccc(F)cc3)cs2)nc2cc(C(F)(F)F)ccc21 the results were Cav32 inh -1.1.
Screening Cc1cc2occ(CC(=O)Nc3nnc(C4CC4)s3)c2cc1C returned Ecoli WT expand -3, PTK2B oligo ant -0.14, PostGolgi yeast 3, PostGolgi ctrl 9 and Cav32 inh 0.036.
CCn1cc(C(=O)NC2CC3CCC2C3)c(=O)c2ccc(C)nc21 (stereo not drawn) was read as tolC growth inh 0.
`CC1=C(C#N)c2nc(N)c(C#N)c(C)c2/C1=C\c1ccc(C)cc1` gave Ecoli WT expand -5, PostGolgi yeast 104*, PostGolgi ctrl 100* and Cav32 inh -0.34.
For N/C(Cc1ccc(Cl)cc1Cl)=N\OC(=O)c1cccs1 the results were Ecoli WT expand 14, PTK2B oligo ant 1.1, PostGolgi yeast 20, PostGolgi ctrl 58* and Cav32 inh -3.5.
`Cc1cccc2cc(C#N)c(SCC(=O)N3CCC(C)CC3)nc12` gave Ecoli WT expand -9, PTK2B oligo ant -2.5, PostGolgi yeast -2, PostGolgi ctrl 9, Cav32 inh -1.6 and tolC growth inh 17.
`CCN(CC)C(=O)CNC(=O)Cc1ccc(Cl)cc1` gave Ecoli WT expand 9, PTK2B oligo ant 1.4, PostGolgi yeast -4, PostGolgi ctrl -1 and Cav32 inh 0.055.
Screening CC(=NCCN1CCNCC1)C1=C(O)CC(C)(C)CC1=O returned Ecoli WT expand 3, PTK2B oligo ant 0.87, PostGolgi yeast 2, PostGolgi ctrl 6, Cav32 inh 0.69 and tolC growth inh -13.
Screening O=C(COC(=O)C12CC3CC(CC(C3)C1)C2)Nc1ccc(OC(F)F)cc1 returned Ecoli WT expand 1, PTK2B oligo ant -0.61, PostGolgi yeast -6, PostGolgi ctrl 18 and Cav32 inh -6.2*.
`Cc1nc2ccc(S(=O)(=O)c3ccc4nc(C)[nH]c4c3)cc2[nH]1` gave Ecoli WT expand 8, PTK2B oligo ant -0.83, PostGolgi yeast 7, PostGolgi ctrl 3 and Cav32 inh 0.9.
